MIC data for three molecules are collected here from ChEMBL document CHEMBL1134691, “3-Phenyl-5-acyloxymethyl-2H,5H-furan-2-ones: synthesis and biological activity of a novel group of potential antifungal drugs” (2001).

The term MIC denotes the least concentration at which growth counts as inhibited.

In brackets after ≈: the same amount, converted by molar mass.

A short description of assay [1]: Inhibition of Trichophyton mentagrophytes 445 growth for 120 hours in vitro. The settings on record: Trichophyton benhamiae, 120 h; read-out: MIC. The assay is classed as functional, Arthroderma benhamiae. The gist of the method: (§1)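 Dermatophyte grown in MOPS-buffered (0.165 M, pH 7.0) RPMI 1640 containing L-glutamine, in an M27-A microdilution format. Inoculum 5 × 10^3 cfu/mL final. Compounds from DMSO stocks (≤2% final), 2-fold dilutions 1000–0.24 µmol/L. Incubated at 35 °C, growth judged visually at 72 and 120 h. MIC endpoint is 80% inhibition relative to control; measured twice in duplicate.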

Assay [2] has as its system Aspergillus fumigatus. Put plainly: Inhibition of Aspergillus fumigatus 231 growth for 24 hours in vitro. The assay is classed as functional. Conditions: Aspergillus fumigatus, 24 h; read-out: MIC. Put shortly: (§2)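 Filamentous isolates tested by microdilution per NCCLS M27-A in RPMI 1640 plus L-glutamine, buffered with 0.165 M MOPS to pH 7.0. Final inoculum 5 × 10^3 cfu/mL. Compounds in DMSO (final ≤2%), 2-fold series over 1000–0.24 µmol/L. Plates held at 35 °C and read visually after 24 and 48 h. MIC taken as 80% inhibition of control growth; determined twice in duplicate.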

The subject of assay [3] is Candida tropicalis. Put plainly: Inhibition of Candida tropicalis 156 growth for 24 hours in vitro. The assay is classed as functional. The settings on record: Candida tropicalis, 24 h; read-out: MIC. Put shortly:
(§3)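 NCCLS M27-A broth microdilution in RPMI 1640 with L-glutamine and 0.165 M MOPS, pH 7.0. Isolates kept on Sabouraud dextrose agar. Inoculum 5 × 10^3 cfu/mL final. Compounds were diluted in DMSO (≤2% final) and tested in 2-fold dilutions of 1000–0.24 µmol/L. Incubation at 35 °C, OD540 read at 24 and 48 h. MIC = 80% growth inhibition versus control; assays run twice in duplicate.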

In assay [4] the test system is Trichosporon beigelii. The assay is described as follows: Inhibition of Trichosporon beigelli 1188 for 24 hours in vitro. The format is functional. The settings on record: Trichosporon beigelii, 24 h; read-out: MIC. The gist of the method:
(§4)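 Microdilution following NCCLS M27-A. Medium: RPMI 1640 with L-glutamine, 0.165 M MOPS, pH 7.0. Final inoculum 5 × 10^3 cfu/mL. Compounds dissolved in DMSO, final ≤2%, serially halved from 1000 to 0.24 µmol/L. Incubated at 35 °C and read at 24 and 48 h. MIC defined as 80% inhibition of control growth; run twice in duplicate.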

Assay [5] has as its system Nakaseomyces glabratus. The assay is described as follows: Inhibition of Candida glabrata 20/I growth for 48 hours in vitro. The assay is classed as functional. The settings on record: Nakaseomyces glabratus, 48 h; read-out: MIC. The gist of the method:
as §3

In assay [6] the test system is Candida albicans. The assay is described as follows: Inhibition of Candida albicans ATCC 44859 growth for 24 hours in vitro. The format is functional. The settings on record: Candida albicans, ATCC 44859, 24 h; read-out: MIC. The gist of the method: as §3
Assay [7] can be described thus: Inhibition of Trichophyton mentagrophytes 445 growth for 72 hours in vitro. Conditions: Trichophyton benhamiae, 72 h; read-out: MIC. The assay is classed as functional, Arthroderma benhamiae. Put shortly:
as §1

In assay [8] the test system is Pichia kudriavzevii. The assay is described as follows: Inhibition of Candida krusei E28 growth for 24 hours in vitro. The assay is classed as functional. Conditions: Pichia kudriavzevii, 24 h; read-out: MIC. The gist of the method:
as §3

Assay [9] deals with Aspergillus fumigatus. The assay is described as follows: Inhibition of Aspergillus fumigatus 231 growth for 48 hours in vitro. The assay is classed as functional. The settings on record: Aspergillus fumigatus, 48 h; read-out: MIC. Put shortly: as §2
The subject of assay [10] is Candida albicans. Put plainly: Inhibition of Candida albicans ATCC 44859 growth for 48 hours in vitro. The assay is classed as functional. The settings on record: Candida albicans, ATCC 44859, 48 h; read-out: MIC. Put shortly:
as §3

Assay [11] relates to Lichtheimia corymbifera. Put plainly: In vitro inhibition of Absidia corymbifera 272 growth for 48 hours. Conditions: Lichtheimia corymbifera, 48 h; read-out: MIC. The format is functional. Put shortly:
as §2

Assay [12] relates to Trichosporon beigelii. Put plainly: Inhibition of Trichosporon beigelli 1188 for 48 hours in vitro. The assay is classed as functional. The settings on record: Trichosporon beigelii, 48 h; read-out: MIC. The gist of the method: as §4
For assay [13], the system named is Lichtheimia corymbifera. The assay is described as follows: In vitro inhibition of Absidia corymbifera 272 growth for 24 hours. The format is functional. The settings on record: Lichtheimia corymbifera, 24 h; read-out: MIC. The gist of the method:
as §2

The test system of assay [14] is Clavispora lusitaniae. The assay is described as follows: Inhibition of Candida lusitaniae 2446/I growth for 24 hours in vitro. The format is functional. Conditions: Clavispora lusitaniae, 24 h; read-out: MIC. The gist of the method:
as §3

Assay [15] relates to Pichia kudriavzevii. The assay is described as follows: Inhibition of Candida krusei ATCC 6258 growth for 48 hours in vitro. Conditions: Pichia kudriavzevii, ATCC 6258, 48 h; read-out: MIC. The format is functional. The gist of the method:
as §3

The test system of assay [16] is Pichia kudriavzevii. The assay is described as follows: Inhibition of Candida krusei ATCC 6258 growth for 24 hours in vitro. The format is functional. Conditions: Pichia kudriavzevii, ATCC 6258, 24 h; read-out: MIC. The gist of the method: as §3
In assay [17] the test system is Clavispora lusitaniae. Put plainly: Inhibition of Candida lusitaniae 2446/I growth for 48 hours in vitro. The assay is classed as functional. Conditions: Clavispora lusitaniae, 48 h; read-out: MIC. The gist of the method:
as §3

For assay [18], the system named is Candida parapsilosis. Put plainly: Inhibition of Candida parapsilosis ATCC 22019 growth for 48 hours in vitro. Conditions: Lodderomyces parapsilosis, ATCC 22019, 48 h; read-out: MIC. The assay is classed as functional. Put shortly: as §3
Assay [19] relates to Nakaseomyces glabratus. The assay is described as follows: Inhibition of Candida glabrata 20/I growth for 24 hours in vitro. The assay is classed as functional. Conditions: Nakaseomyces glabratus, 24 h; read-out: MIC. The gist of the method:
as §3

For assay [20], the system named is Candida parapsilosis. The assay is described as follows: Inhibition of Candida parapsilosis ATCC 22019 growth for 24 hours in vitro. The settings on record: Lodderomyces parapsilosis, ATCC 22019, 24 h; read-out: MIC. The format is functional. Put shortly: as §3
Assay [21] has as its system Candida tropicalis. Put plainly: Inhibition of Candida tropicalis 156 growth for 48 hours in vitro. The format is functional. Conditions: Candida tropicalis, 48 h; read-out: MIC. Put shortly: as §3
In assay [22] the test system is Pichia kudriavzevii. Put plainly: Inhibition of Candida krusei E28 growth for 48 hours in vitro. The format is functional. Conditions: Pichia kudriavzevii, 48 h; read-out: MIC. Put shortly:
as §3

The subject of assay [23] is Candida albicans. Put plainly: Inhibition of Candida albicans ATCC 90028 for 48 hours in vitro. The format is functional. Conditions: Candida albicans, ATCC 90028, 48 h; read-out: MIC. Put shortly: as §3
The test system of assay [24] is Candida albicans. Put plainly: Inhibition of Candida albicans ATCC 90028 for 24 hours in vitro. The settings on record: Candida albicans, ATCC 90028, 24 h; read-out: MIC. The assay is classed as functional. Put shortly: as §3

For the molecule `CC(=O)OCC1C=C(c2ccc(Br)cc2)C(=O)O1` (configuration not stated), the MIC is 1.95 µM (≈ 0.607 µg/mL) in assay [1]; 0.98 µM (≈ 0.305 µg/mL) in the assay with Aspergillus fumigatus [2]; 7.81 µM (≈ 2.43 µg/mL) in the assay with Candida tropicalis [3]; 3.91 µM (≈ 1.22 µg/mL) with Trichosporon beigelii [4]; 1.95 µM (≈ 0.607 µg/mL) in the assay on Nakaseomyces glabratus [5]; below 0.98 µM in the assay on Candida albicans [6]. The MIC in assay [7] came out at 1.95 µM (≈ 0.607 µg/mL); in the assay on Pichia kudriavzevii [8] it was 3.91 µM (≈ 1.22 µg/mL); in the assay on Aspergillus fumigatus [9], 3.91 µM (≈ 1.22 µg/mL); in the assay on Candida albicans [10] it was 1.95 µM (≈ 0.607 µg/mL); in the assay on Lichtheimia corymbifera [11], 15.6 µM (≈ 4.86 µg/mL); in the assay with Trichosporon beigelii [12], 7.81 µM (≈ 2.43 µg/mL). The MIC in the assay with Lichtheimia corymbifera [13] is 7.81 µM (≈ 2.43 µg/mL); in the assay on Clavispora lusitaniae [14] it was 1.95 µM (≈ 0.607 µg/mL); in the assay on Pichia kudriavzevii [15], 7.81 µM (≈ 2.43 µg/mL); in the assay with Pichia kudriavzevii [16], 3.91 µM (≈ 1.22 µg/mL); in the assay on Clavispora lusitaniae [17], 3.91 µM (≈ 1.22 µg/mL); in the assay with Candida parapsilosis [18], 7.81 µM (≈ 2.43 µg/mL). In addition, the MIC in the assay on Nakaseomyces glabratus [19] came to 0.98 µM (≈ 0.305 µg/mL); in the assay on Candida parapsilosis [20], 7.81 µM (≈ 2.43 µg/mL); in the assay with Candida tropicalis [21] it was 15.6 µM (≈ 4.86 µg/mL); with Pichia kudriavzevii [22] it was 7.81 µM (≈ 2.43 µg/mL); with Candida albicans [23] it was 3.91 µM (≈ 1.22 µg/mL); in the assay with Candida albicans [24], 1.95 µM (≈ 0.607 µg/mL).

For the molecule `CC(C)(C)C(=O)OCC1C=C(c2ccc(Br)cc2)C(=O)O1` (configuration not stated), the MIC in assay [1] is 3.91 µM (≈ 1.38 µg/mL); in the assay with Aspergillus fumigatus [2], 0.98 µM (≈ 0.346 µg/mL); in the assay with Candida tropicalis [3], 7.81 µM (≈ 2.76 µg/mL); in the assay with Trichosporon beigelii [4], 7.81 µM (≈ 2.76 µg/mL); with Nakaseomyces glabratus [5], 1.95 µM (≈ 0.689 µg/mL); in the assay with Candida albicans [6], 0.49 µM (≈ 0.173 µg/mL). Further, the MIC in assay [7] worked out at 1.95 µM (≈ 0.689 µg/mL); in the assay with Pichia kudriavzevii [8], 7.81 µM (≈ 2.76 µg/mL); in the assay with Aspergillus fumigatus [9], 3.91 µM (≈ 1.38 µg/mL); with Candida albicans [10], 1.95 µM (≈ 0.689 µg/mL); with Lichtheimia corymbifera [11] it was 15.6 µM (≈ 5.52 µg/mL); in the assay on Trichosporon beigelii [12], 7.81 µM (≈ 2.76 µg/mL). Also, the MIC with Lichtheimia corymbifera [13] amounted to 7.81 µM (≈ 2.76 µg/mL); in the assay with Clavispora lusitaniae [14] it was 3.91 µM (≈ 1.38 µg/mL); in the assay with Pichia kudriavzevii [15] it was 7.81 µM (≈ 2.76 µg/mL); in the assay with Pichia kudriavzevii [16], 3.91 µM (≈ 1.38 µg/mL); with Clavispora lusitaniae [17], 7.81 µM (≈ 2.76 µg/mL); with Candida parapsilosis [18], 15.6 µM (≈ 5.52 µg/mL). In addition, the MIC came out at 1.95 µM (≈ 0.689 µg/mL) with Nakaseomyces glabratus [19]; 3.91 µM (≈ 1.38 µg/mL) in the assay on Candida parapsilosis [20]; 7.81 µM (≈ 2.76 µg/mL) with Candida tropicalis [21]; 7.81 µM (≈ 2.76 µg/mL) in the assay on Pichia kudriavzevii [22]; 7.81 µM (≈ 2.76 µg/mL) with Candida albicans [23]; 1.95 µM (≈ 0.689 µg/mL) in the assay on Candida albicans [24].

As to `COc1ccc(C2=CC(COC(C)=O)OC2=O)cc1` (configuration not stated), the MIC in [1] was 7.81 µM (≈ 2.05 µg/mL); in the assay on Aspergillus fumigatus [2], 3.91 µM (≈ 1.03 µg/mL); with Candida tropicalis [3], 31.2 µM (≈ 8.2 µg/mL); with Trichosporon beigelii [4], 62.5 µM (≈ 16.4 µg/mL); in the assay with Nakaseomyces glabratus [5] it was 31.2 µM (≈ 8.2 µg/mL); with Candida albicans [6] it was below 0.98 µM. Also, the MIC in [7] worked out at 7.81 µM (≈ 2.05 µg/mL); in the assay on Pichia kudriavzevii [8], 62.5 µM (≈ 16.4 µg/mL); in the assay on Aspergillus fumigatus [9] it was 31.2 µM (≈ 8.2 µg/mL); in the assay with Candida albicans [10], 15.6 µM (≈ 4.1 µg/mL); in the assay on Lichtheimia corymbifera [11], 62.5 µM (≈ 16.4 µg/mL); with Trichosporon beigelii [12] it was 62.5 µM (≈ 16.4 µg/mL). Also, the MIC was found to be 62.5 µM (≈ 16.4 µg/mL) with Lichtheimia corymbifera [13]; 31.2 µM (≈ 8.2 µg/mL) in the assay with Clavispora lusitaniae [14]; 125 µM (≈ 32.8 µg/mL) in the assay on Pichia kudriavzevii [15]; 62.5 µM (≈ 16.4 µg/mL) in the assay on Pichia kudriavzevii [16]; 62.5 µM (≈ 16.4 µg/mL) with Clavispora lusitaniae [17]; 62.5 µM (≈ 16.4 µg/mL) with Candida parapsilosis [18]. For the same molecule, the MIC is 31.2 µM (≈ 8.2 µg/mL) with Nakaseomyces glabratus [19]; 31.2 µM (≈ 8.2 µg/mL) in the assay with Candida parapsilosis [20]; 62.5 µM (≈ 16.4 µg/mL) in the assay on Candida tropicalis [21]; 125 µM (≈ 32.8 µg/mL) with Pichia kudriavzevii [22]; 31.2 µM (≈ 8.2 µg/mL) with Candida albicans [23]; 31.2 µM (≈ 8.2 µg/mL) in the assay on Candida albicans [24].
